Assay results from ChEMBL document CHEMBL5724801, “EUbOPEN Chemogenomics Library - Multiplex” (2024).
Several values for one entry are separate records, joined by “and”; a condition that tells them apart may be missing. Equal entries are not always repeated.

Tested on: Fibroblast
Assay: Multiplex assay against human fibroblast
Assay type: toxicity, cell-based
How it was run: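 Hoechst33342, BioTracker Green Microtubule Cytoskeleton Dye, MitoTracker Red and Annexin V Alexa Fluor 680 were added to live cells at seeding, and imaging on a CQ1 microscope at 37°C and 5% CO2 followed compound addition. Gating by CellPathfinder machine learning separated cells into Hoechst high-intensity objects or normal cells, then normal cells into healthy, pyknosed or fragmented nuclei, then pyknosed cells into mitotic or apoptotic. Per cents of healthy-nucleus cells are reported for the tubulin, mitochondrial-mass and membrane-permeability phenotypes.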

[1] = 12 h, 1 µM, compound concentration 1 uM
[2] = 12 h, 10 µM, compound concentration 10 uM
[3] = 24 h, 1 µM, compound concentration 1 uM
[4] = 24 h, 10 µM, compound concentration 10 uM
[5] = 48 h, 1 µM, compound concentration 1 uM
[6] = 48 h, 10 µM, compound concentration 10 uM

SMILES: CCc1nn2c(C)cc(C)nc2c1Cc1ccc(-c2nnc(C3CCNCC3)o2)cc1
- Population Apoptotic (%) [1]: 34% and 45%
- Population Fragmented Nuclei (%) [1]: 17% and 19%
- Population Healthy Nuclei (%) [1]: 63% and 46%
- Population Hoechst High Intensity Objects (%) [1]: 2% and 6%
- Population Membrane Permeable-Phenotype (%) [1]: 2%
- Population Mitochondria Different-Phenotype (%) [1]: 5% and 13%
- Population Mitotic Cells (%) [1]: 65% and 54%
- Population Normal (%) [1]: 97% and 93%
- Population Pyknosed Nuclei (%) [1]: 19% and 33%
- Population Tubulin-Different-Phenotype (%) [1]: 35% and 62%
- Total Cell Count [1]: 153 and 167
- Population Fragmented Nuclei (%) [2]: 19% and 38%
- Population Healthy Nuclei (%) [2]: 62% and 44%
- Population Hoechst High Intensity Objects (%) [2]: 5% and 3%
- Population Membrane Permeable-Phenotype (%) [2]: 0% and 5%
- Population Mitochondria Different-Phenotype (%) [2]: 19% and 14%
- Population Mitotic Cells (%) [2]: 48% and 85%
- Population Normal (%) [2]: 94% and 96%
- Population Pyknosed Nuclei (%) [2]: 18% and 17%
- Population Tubulin-Different-Phenotype (%) [2]: 72% and 79%
- Total Cell Count [2]: 188 and 162
- Population Apoptotic (%) [3]: 52% and 56%
- Population Fragmented Nuclei (%) [3]: 17% and 26%
- Population Healthy Nuclei (%) [3]: 68% and 49%
- Population Hoechst High Intensity Objects (%) [3]: 1% and 7%
- Population Membrane Permeable-Phenotype (%) [3]: 0% and 6%
- Population Mitotic Cells (%) [3]: 47% and 43%
- Population Normal (%) [3]: 98% and 92%
- Population Pyknosed Nuclei (%) [3]: 13% and 23%
- Population Tubulin-Different-Phenotype (%) [3]: 35% and 65%
- Total Cell Count [3]: 153 and 177
- Population Apoptotic (%) [4]: 53% and 56%
- Population Fragmented Nuclei (%) [4]: 17% and 40%
- Population Healthy Nuclei (%) [4]: 64% and 42%
- Population Hoechst High Intensity Objects (%) [4]: 9% and 3%
- Population Membrane Permeable-Phenotype (%) [4]: 0% and 11%
- Population Mitochondria Different-Phenotype (%) [4]: 22% and 16%
- Population Mitotic Cells (%) [4]: 46% and 44%
- Population Normal (%) [4]: 90% and 96%
- Population Pyknosed Nuclei (%) [4]: 17%
- Population Tubulin-Different-Phenotype (%) [4]: 79% and 80%
- Total Cell Count [4]: 185 and 151
- Population Apoptotic (%) [5]: 76% and 62%
- Population Fragmented Nuclei (%) [5]: 21% and 30%
- Population Healthy Nuclei (%) [5]: 70% and 54%
- Population Hoechst High Intensity Objects (%) [5]: 4%
- Population Membrane Permeable-Phenotype (%) [5]: 1% and 3%
- Population Mitochondria Different-Phenotype (%) [5]: 2% and 12%
- Population Mitotic Cells (%) [5]: 23% and 37%
- Population Normal (%) [5]: 95%
- Population Pyknosed Nuclei (%) [5]: 7% and 14%
- Population Tubulin-Different-Phenotype (%) [5]: 32% and 54%
- Total Cell Count [5]: 172 and 168
- Population Apoptotic (%) [6]: 84% and 54%
- Population Fragmented Nuclei (%) [6]: 23% and 45%
- Population Healthy Nuclei (%) [6]: 62% and 47%
- Population Hoechst High Intensity Objects (%) [6]: 9% and 2%
- Population Membrane Permeable-Phenotype (%) [6]: 0% and 2%
- Population Mitochondria Different-Phenotype (%) [6]: 16% and 17%
- Population Mitotic Cells (%) [6]: 15% and 45%
- Population Normal (%) [6]: 90% and 97%
- Population Pyknosed Nuclei (%) [6]: 13% and 7%
- Population Tubulin-Different-Phenotype (%) [6]: 73% and 78%
- Total Cell Count [6]: 208 and 161

SMILES: CC(F)(F)CN1CCOc2c(nn(-c3ccccc3Cl)c2-c2ccc(Cl)cc2)C1=O
- Population Apoptotic (%) [1]: 42% and 31%
- Population Healthy Nuclei (%) [1]: 66% and 48%
- Population Hoechst High Intensity Objects (%) [1]: 0%
- Population Membrane Permeable-Phenotype (%) [1]: 1%
- Population Mitochondria Different-Phenotype (%) [1]: 4% and 10%
- Population Mitotic Cells (%) [1]: 57% and 68%
- Population Normal (%) [1]: 99% and 93%
- Population Pyknosed Nuclei (%) [1]: 15% and 25%
- Population Tubulin-Different-Phenotype (%) [1]: 61%
- Total Cell Count [1]: 125 and 122
- Population Apoptotic (%) [2]: 47% and 30%
- Population Healthy Nuclei (%) [2]: 66% and 53%
- Population Hoechst High Intensity Objects (%) [2]: 1% and 5%
- Population Membrane Permeable-Phenotype (%) [2]: 0% and 2%
- Population Mitochondria Different-Phenotype (%) [2]: 19% and 8%
- Population Mitotic Cells (%) [2]: 52% and 70%
- Population Normal (%) [2]: 98% and 94%
- Population Pyknosed Nuclei (%) [2]: 17% and 15%
- Population Tubulin-Different-Phenotype (%) [2]: 49% and 57%
- Total Cell Count [2]: 109 and 134
- Population Apoptotic (%) [3]: 61% and 64%
- Population Healthy Nuclei (%) [3]: 65% and 52%
- Population Hoechst High Intensity Objects (%) [3]: 1% and 4%
- Population Membrane Permeable-Phenotype (%) [3]: 1%
- Population Mitochondria Different-Phenotype (%) [3]: 2% and 10%
- Population Mitotic Cells (%) [3]: 38% and 36%
- Population Normal (%) [3]: 98% and 95%
- Population Pyknosed Nuclei (%) [3]: 15% and 20%
- Population Tubulin-Different-Phenotype (%) [3]: 75%
- Total Cell Count [3]: 119 and 129
- Population Apoptotic (%) [4]: 33% and 35%
- Population Healthy Nuclei (%) [4]: 65% and 54%
- Population Hoechst High Intensity Objects (%) [4]: 0% and 1%
- Population Membrane Permeable-Phenotype (%) [4]: 0% and 6%
- Population Mitochondria Different-Phenotype (%) [4]: 26% and 10%
- Population Mitotic Cells (%) [4]: 66% and 64%
- Population Normal (%) [4]: 99% and 98%
- Population Pyknosed Nuclei (%) [4]: 10% and 14%
- Population Tubulin-Different-Phenotype (%) [4]: 58% and 60%
- Total Cell Count [4]: 111 and 121
- Population Apoptotic (%) [5]: 56% and 40%
- Population Healthy Nuclei (%) [5]: 63% and 53%
- Population Hoechst High Intensity Objects (%) [5]: 1% and 4%
- Population Membrane Permeable-Phenotype (%) [5]: 4% and 1%
- Population Mitotic Cells (%) [5]: 43% and 60%
- Population Normal (%) [5]: 98% and 95%
- Population Pyknosed Nuclei (%) [5]: 11% and 7%
- Population Tubulin-Different-Phenotype (%) [5]: 35% and 72%
- Total Cell Count [5]: 136 and 135
- Population Apoptotic (%) [6]: 78% and 54%
- Population Healthy Nuclei (%) [6]: 56% and 54%
- Population Hoechst High Intensity Objects (%) [6]: 1%
- Population Membrane Permeable-Phenotype (%) [6]: 0% and 3%
- Population Mitotic Cells (%) [6]: 21% and 45%
- Population Normal (%) [6]: 98%
- Population Pyknosed Nuclei (%) [6]: 11% and 7%
- Population Tubulin-Different-Phenotype (%) [6]: 57%
- Total Cell Count [6]: 120 and 141
